Data set [1] deals with Leishmania donovani. In words: Antileishmanial activity against DsRed2 expressing Leishmania donovani promastigote assessed as parasite death after 48 hrs by flow cytometry. The class given is functional, organism-based.
The nature of data set [2]: Cytotoxicity against BALB/c mouse peritoneal macrophages after 48 hrs by MTT assay. The class given is cell-based. The settings on record: peritoneal macrophage cell. Put shortly: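 BALB/c peritoneal macrophages were seeded at 1×10^5 cells/well and exposed to 0.2 to 600 μM compound for 48 h at 37 °C under 5% CO2. Viability was read by MTT cleavage, with formazan extracted in 10% SDS for 18 h at 24 °C and absorbance read at 570 nm.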
On the technique in general: Formazan colour is commonly taken as a measure of viable cells.

A short description of data set [3]: Selectivity index, ratio of CC50 for BALB/c mouse peritoneal macrophages to IC50 for DsRed2-Leishmania donovani amastigotes. It is filed as functional.
The nature of data set [4]: Induction of NO production in C57BL/6 mouse macrophages after 72 hrs by Griess assay. The note with it: macrophage.
Data set [5] relates to Leishmania donovani. As to the kind of experiment: Antileishmanial activity against DsRed2 expressing Leishmania donovani amastigotes assessed as parasite death after 72 hrs by flow cytometry. For orientation: Flow cytometry measures light scatter and fluorescence of single cells or particles in a stream.
The next data set concerns Macrophage. As to the kind of experiment: Inhibition of IL6 production in DsRed2-Leishmania donovani promastigote infected in C57BL/6 mouse macrophages after 72 hrs by ELISA. It is filed as functional, cell-based. Put shortly:
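C57BL/6 bone marrow-derived macrophages (3.5×10^6 cells/well, quadruplicates) were infected with DsRed2-L. donovani promastigotes at 1:10 and treated for 72 h at 37 °C. Supernatant IL-6 was measured by ELISA and reported in pg/mL as mean ± SE.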
On the technique in general: An ELISA detects its analyte on a solid surface through an enzyme-linked reagent.

Calls of active or inactive are those of the source. No cut-off for these calls is given here.

As to SODIUM ANTIMONY GLUCONATE, the concentration for half-maximal inhibition (IC50) (usually the concentration needed to halve the response being measured) with Leishmania donovani [1] (read-out: IC50) was determined as 307 µM. Besides, half-maximal cytotoxicity in data set [2] (CC50) was put at 53.4 µM.
Consider `C=CCc1ccc(Oc2cc([C@H](O)C=C)cc(OC)c2O)c(OC)c1`, for which, in data set [3], the “Ratio CC50/IC50” value was greater than 2.9. Further, in data set [4], the Activity entry was “Non-toxic”. For the same compound, the IC50 result was “Not Active” in the data set with Leishmania donovani [1] and 102 µM with Leishmania donovani [5]. Moreover, the inhibition result in the data set with Macrophage was “Active”. The CC50 (as a rule, the concentration that lowers cell viability or growth by half) in data set [2] is greater than 292 µM.

For the origin of these results see ChEMBL document CHEMBL3576766, “Immunomodulatory and Antileishmanial Activity of Phenylpropanoid Dimers Isolated from Nectandra leucantha” (J Nat Prod, 2015).
